Assay outcomes as filed in PubChem.
eIF4H FP inh – inhibitors of RNA binding by human eIF4H; Q15056; eIF4H fluorescence polarization binding assay; inhibition, % at 35 µM; 0.94% of 290,000 active; AID 2012;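 further: calls also rest on retests at 20 µM and on dose response follow-up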
HCV NS3 hel inh – blocks Hepatitis C virus NS3 helicase unwinding. NS3 helicase DNA unwinding, Cy5 molecular beacon fluorescence. inhibition, % at 10.9 µM. 0.56% of 290,000 active;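 active means inhibition above the mean of all tested compounds plus 3 SD, set per campaign, cut at about 35% in these data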;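 further: 0% = DMSO wells and 100% = thioflavine S control wells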
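Assay system: hepatitis C virus NS3 helicase domain fragment enzyme. Also added: annealed dual-labelled DNA beacon duplex, ATP-started. Timing: 1 h reaction at 25 °C, ATP-initiated. Technique: Cy5 fluorescence at 0 and 60 min, beacon hairpin quenching. Evaluation: % inhibition of unwinding. Replication: one well per compound.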
PABP FP inh – blocks human PABP binding to poly(A) RNA; P11940; fluorescence polarization; inhibition, % at 35 µM; 1% of 290,000 active; AID 2014;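 further: calls also rest on retests at 20 µM and on dose response follow-up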
MLLE-PAM2 inh – blocks PAM2 peptide binding to the PABP1 MLLE domain. GST-MLLE / FITC-PAM2 fluorescence polarization. inhibition, % at 20 µM. 0.36% of 360,000 active; in the data active means inhibition above about 35%, passing the limit was not always enough;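 further: plate controls were DMSO wells with GST-MLLE for no effect and wells lacking GST-MLLE protein for full effect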
core dimer inh – blocks dimerization of HCV core protein; TR-FRET GST/Flag-core106 dimerization, 1536-well; inhibition, % at 5 µM; 0.33% of 300,000 active;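 active means inhibition above the mean of all tested compounds plus 3 SD, set per screening campaign, cut at about 45% in these data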
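Test system: GST/Flag-tagged HCV core106 proteins; Medium: KF-containing HEPES buffer, pH 7.45, DTT, CHAPS, BSA; Times: compound-protein-antibody incubation 4 h at 22.5 °C; Detection: TR-FRET 671 and 617 nm emission; Benchmarks: wells lacking GST-core106 and wells with excess unlabelled core106.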
FID counter – counter-screen for HCV NS3 helicase inhibitors: DNA intercalator displacement | DNA fluorescent intercalator displacement, fluorescence | inhibition, % at 7.9 µM | 0.17% of 290,000 active | AID 1845; in the data active means inhibition above about 37%;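 further: 0% = vehicle and 100% = reference compound; higher means more ethidium bromide displaced from hairpin DNA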
* hit, by the source's call; ? = inconclusive; . = no result given; + = active, no number. Sampled rows, rich in hits. Any-hit rate of the full collection: about 2%. Unless noted, how the calls were made is not given here.

SMILES | eIF4H FP inh | HCV NS3 hel inh | PABP FP inh | MLLE-PAM2 inh | core dimer inh | FID counter
CCN(CC)c1ccc(NC(=O)CSc2nc(C)cc(=O)[nH]2)cc1 | -8 | . | -8 | 10 | -9 | .
C=CCSC1=N/C(=C\c2ccc3c(c2)OCO3)C(=O)S1 | -2 | 29 | -4 | 2 | 6 | -30
CCOc1ccc(N(CC(=O)N2CCOCC2)S(=O)(=O)c2ccc(F)cc2)cc1 | -8 | -2 | 5 | -1 | -6 | -15
C=CCn1c(SCC(=O)NCCO)nc2sc(C)c(C)c2c1=O | -5 | -5 | -15 | -18 | -6 | -2
Cc1ccc(C)c(NC(=O)COC(=O)c2ccc3c(c2)OCO3)c1 | 14* | 10 | 71* | 4 | -2 | 6
N=C1/C(=C\c2ccc(-c3cc(Cl)cc(Cl)c3)o2)C(=O)N=C2SC=C(c3ccccc3)N12 | 35 | 27 | -10 | -6 | 49* | 4
O=C1c2ccccc2COc2ccc(O)cc21 | 51* | 20 | 34 | 8 | -2 | 0
COc1ccc(O)c(/C=N/c2sc(C)c(C)c2C#N)c1 | 37 | 6 | 58* | 2 | 9 | 1
Fc1c(F)c(F)c(N=Cc2ccc3ncccc3c2)c(F)c1F | 0.6* | 2 | 88* | 3 | -10 | -1
O=C(CC1SC(N2CCOCC2)=NC1=O)Nc1cc([N+](=O)[O-])ccc1Cl (stereo unspecified) | ? | -2 | 64* | 17 | -1 | 0
CC(=O)Nc1c(Cl)c2c(c(Cl)c1Br)-c1ccc(Cl)cc1C2 | . | . | . | 1 | . | .
COc1ccc(NC(=O)N(C)C[C@H]2Oc3ccc(NC(=O)NC4CCCCC4)cc3C(=O)N([C@H](C)CO)C[C@@H]2C)cc1 | . | . | . | -5 | . | .
Cc1cc(O)c(CN(C)C)c2c1C(=O)/C(=C/c1ccco1)O2 | 94* | 13 | 71* | 22 | 1 | -5
COC(=O)Nc1ccc(SCC(=O)c2cccc([N+](=O)[O-])c2)cc1 | -3 | -6 | -4 | 42* | -7 | 11
COc1ccc(CN2CCN(c3nc4ccccc4s3)CC2)cc1 | -7 | 23 | -5 | -6 | . | -14
CC(/C=C1\SC(=S)N(CCC(=O)Nc2ccccc2O)C1=O)=C\c1ccccc1 | 51 | 3 | + | -51 | 7 | -12
CCCNC(=O)c1cc(C2CCCN(C(=O)c3ccc(NC(C)=O)cc3)C2)on1 (stereo unspecified) | . | . | . | -3 | . | .
CC1NC(=O)c2cc3ccccc3cc2-n2c1nc1ccccc1c2=O (stereo unspecified) | . | . | . | -2 | . | .
CSc1nc(NCCCN(C)C)c2c3c(sc2n1)CN(C)CC3 | -4 | -32 | 15 | . | . | 42*
CCn1c(N)c(C(=O)NCCCOC)sc1=S | 1 | 2 | 4 | 21 | -5 | -1
COC(=O)c1ccc(C(=O)OC)c(NC(=S)N2CCC(C(N)=O)CC2)c1 | 7 | 6 | 0 | 7 | -4 | -2
Cc1ccc([C@@H]2[C@@H]3C(=O)N(C)C(=O)[C@@H]3[C@]3(C)C(=O)N(Cc4ccc(-c5ccccc5)cc4)CC(=O)N23)o1 | 8 | 6 | 9 | -3 | -4 | -39
O=C(COC(=O)c1cccc(S(=O)(=O)N2CCN(c3ccccc3)CC2)c1)NCc1ccco1 | 67 | 8 | 24 | -11 | 82* | -22
O=[N+]([O-])c1ccc(/C=C/C2=NN(c3ccccc3)C(c3ccco3)C2)o1 (stereo unspecified) | 42 | 8 | 0 | -91 | . | -4
Cc1cc(O)ccc1-c1ccc2nncn2c1 | . | . | . | 5 | . | .
SMILES | eIF4H FP inh | HCV NS3 hel inh | PABP FP inh | MLLE-PAM2 inh | core dimer inh | FID counter
O=C(NCc1cccnc1)c1ccc(COc2cccc3ccccc23)o1 | 6 | 8 | 2 | -10 | 61* | -12
O=C1CSC(=S)N1/N=C/c1cc(Br)ccc1O | 14 | 27 | 0 | . | 10 | -11
CCCc1nc2c3ccccc3ccn2c1Cc1ccccc1 | . | . | . | -10 | . | .
Cc1cccc2c(N=Nc3ccccc3)c(O)[nH]c12 | 95* | 15 | 57* | -19 | -21 | -4
N#C/C(=C(/O)COC(=O)CCc1ccc(S(=O)(=O)N2CCOCC2)cc1)c1nc2ccccc2[nH]1 | 81 | 9 | 41* | -12 | 16 | -27
CCCCn1c(=NC(=O)c2ccc3c(c2)OCO3)c(C#N)cc2c(=O)n3cccc(C)c3nc21 | 81* | 15 | 58* | -30 | 44 | 7
CCOC(=O)c1cnc2c(CC)cccc2c1NCCCN1CCOCC1 | 10 | 16 | -4 | -8 | -5 | 52*
O=C(CSc1nc2sccc2c(=O)[nH]1)N1CCN(c2ccccc2)CC1 | 62 | 12 | 41* | -86 | 34 | -33
O=[N+]([O-])c1cc2c(cc1C=Nc1ccccc1)OCO2 | 33 | 35 | 10 | -78 | 10 | -3
Oc1cccc(Nc2c3ccccc3nc3ccccc23)c1 | ? | 26 | ? | 16 | -6 | 42*
Brc1cc(Br)c2nc(-c3cccs3)ccc2c1 | -2 | 8 | 4 | -18 | 48* | -3
COC(=O)CCC(C)C1CCC2C3C(OC(C)=O)CC4CC(O)CCC4(C)C3CC(O)C12C (stereo unspecified) | . | . | . | -7 | . | .
Cc1[nH]c2c(C)cccc2c1CC(=O)O | 7.2* | 2 | 54 | -4 | -5 | -4
c1ccc(-c2nn3c(Cn4nnc5ccccc54)nnc3s2)nc1 | 70* | -3 | 47 | 30 | 15 | -9
CC(C)CNc1ncnc2c1ncn2[C@H]1CN(CCN2CCOCC2)C[C@@H](CO)O1 | . | . | . | -2 | . | .
C=CC[C@@H](CC(=O)OC(C)(C)C)C(=O)OC[C@@H]1CCCN1C(=O)[C@@H](CC=C)CC(=O)N(CCO)Cc1ccccc1 | . | . | . | 5 | . | .
CCCn1c(=C(C#N)C#N)s/c(=C2\C=Cc3ccccc3N2CC)c1=O | 2 | 1 | 9 | 40* | . | 1
CCOC(=O)c1cnc2ccc(OCC)cc2c1NCCN1CCOCC1 | 82 | -3 | 54 | 24 | -4 | 10
COc1cc(/C=C(\C#N)C(=O)NCc2ccccc2)ccc1OCc1ccc(C(=O)O)cc1 | -4 | 30 | 7 | -4 | 7 | -25
Cc1cc(C)n2c(SC/C(O)=C(\C#N)c3nc4ccccc4[nH]3)nnc2n1 | 80* | 15 | 51* | -23 | 75* | -7
CCn1c(C)nc2cc(S(=O)(=O)Nc3ccc(C)cc3)ccc21 | 8 | -10 | 51* | -139 | 3 | -9
C=Cc1cnc([N+](=O)[O-])n1C | . | . | . | 5 | . | .
Nc1nnnn1/N=C/c1cc(Cl)cc(Cl)c1O | ? | 6 | ? | 122 | -7 | 1
O=C(NCc1ccccc1)c1cc(C2CCCCN2C(=O)c2ccccc2)on1 (stereo unspecified) | . | . | . | 9 | . | .
